Assay results from ChEMBL document CHEMBL3792371 (Bioorg Med Chem Lett, 2016).

What was measured:
[1] = biological target: Synaptic vesicular amine transporter (Rattus norvegicus, UniProt Q01827); assay: Inhibition of VMAT2 in rat striatal synaptic vesicle assessed as reduction of [3H]dopamine uptake after 8 mins by liquid scintillation spectrometric method
Summary of the method: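 Vesicles prepared from rat striata by sucrose homogenisation, osmotic shock and differential centrifugation. Inhibitor at 0.1 nM–10 mM with 0.1 µM [3H]DA. Filtration, then scintillation counting. n = 3–4 rats.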

[2] = biological target: Sodium-dependent dopamine transporter (Rattus norvegicus, UniProt P23977); assay: Inhibition of DAT in rat striatal synaptosomes assessed as reduction of [3H]dopamine uptake preincubated for 5 mins followed by [3H]dopamine addition measured after 10 mins by liquid scintillation spectrometric method; assay type: subcellular, Striatum
Chain of Sodium-dependent dopamine transporter (P23977 whole entry): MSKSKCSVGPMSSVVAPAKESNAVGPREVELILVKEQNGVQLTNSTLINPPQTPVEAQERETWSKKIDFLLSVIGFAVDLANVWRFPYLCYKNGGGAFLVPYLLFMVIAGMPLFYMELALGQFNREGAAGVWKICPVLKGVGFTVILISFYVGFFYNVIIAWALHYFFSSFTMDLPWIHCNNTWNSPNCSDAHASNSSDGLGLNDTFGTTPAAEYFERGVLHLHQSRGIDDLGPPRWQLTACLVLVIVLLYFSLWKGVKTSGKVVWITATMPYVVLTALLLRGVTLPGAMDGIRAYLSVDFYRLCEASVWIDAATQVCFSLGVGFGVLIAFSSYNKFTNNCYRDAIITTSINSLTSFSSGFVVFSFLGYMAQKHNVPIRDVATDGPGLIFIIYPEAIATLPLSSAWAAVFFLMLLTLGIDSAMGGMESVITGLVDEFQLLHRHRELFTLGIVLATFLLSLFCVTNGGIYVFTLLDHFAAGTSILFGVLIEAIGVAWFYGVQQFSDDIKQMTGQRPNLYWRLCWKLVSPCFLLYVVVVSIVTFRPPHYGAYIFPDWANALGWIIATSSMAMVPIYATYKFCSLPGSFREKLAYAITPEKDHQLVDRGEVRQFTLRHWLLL
Summary of the method: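 Rat striatum homogenized in ice-cold 0.32 M sucrose with 5 mM NaHCO3 (pH 7.4), spun at 2000g and then 20,000g. Synaptosomes (20 µg protein) were resuspended in oxygenated Krebs'-HEPES buffer (pH 7.4) with pargyline and ascorbic acid. Inhibitor was 0.1 nM–1 mM final (7–9 concentrations), run in duplicate at 34 °C. [3H]DA was 10 nM final. Nonspecific uptake was defined with 10 µM GBR 12909. Reactions were filtered on GF/B filters. Specific uptake was expressed as % of control, n = 3–4 rats.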

[3] = biological target: Sodium-dependent serotonin transporter (Rattus norvegicus, UniProt P31652); assay: Inhibition of SERT in rat striatal synaptosomes assessed as reduction of [3H]5-HT uptake preincubated for 5 mins followed by [3H]5-HT addition measured after 10 mins by liquid scintillation spectrometric method; assay type: subcellular, Striatum
Chain of Sodium-dependent serotonin transporter (P31652 whole entry): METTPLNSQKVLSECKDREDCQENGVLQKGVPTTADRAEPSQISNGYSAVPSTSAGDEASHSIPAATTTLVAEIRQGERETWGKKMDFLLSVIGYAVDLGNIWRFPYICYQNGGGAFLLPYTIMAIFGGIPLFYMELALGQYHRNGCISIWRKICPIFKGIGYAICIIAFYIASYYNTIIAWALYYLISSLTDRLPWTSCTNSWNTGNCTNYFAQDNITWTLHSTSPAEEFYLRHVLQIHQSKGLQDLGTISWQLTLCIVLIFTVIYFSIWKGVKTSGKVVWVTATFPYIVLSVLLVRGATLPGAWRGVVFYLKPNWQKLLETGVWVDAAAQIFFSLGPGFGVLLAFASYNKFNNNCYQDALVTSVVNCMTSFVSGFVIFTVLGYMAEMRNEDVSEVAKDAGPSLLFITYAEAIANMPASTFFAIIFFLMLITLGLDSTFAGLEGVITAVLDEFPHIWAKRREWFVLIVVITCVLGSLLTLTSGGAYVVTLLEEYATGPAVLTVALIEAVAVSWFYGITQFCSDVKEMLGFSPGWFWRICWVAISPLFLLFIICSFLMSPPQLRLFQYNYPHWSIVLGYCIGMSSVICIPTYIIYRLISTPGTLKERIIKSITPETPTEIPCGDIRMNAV
Summary of the method: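 Rat striatal synaptosomes were made as for the DAT assay: 20 µg protein in oxygenated Krebs'-HEPES buffer (pH 7.4) containing pargyline and ascorbic acid. Inhibitor was 0.1 nM–1 mM final (7–9 concentrations), run in duplicate at 34 °C. [3H]5-HT was 10 nM final. Nonspecific uptake was defined with 10 µM fluoxetine. Filters were washed with ice-cold Krebs' buffer containing 1 mM catechol. Specific uptake was expressed as % of control, n = 4 rats.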

Rattus norvegicus [4] = species: Rattus norvegicus; assay: Selectivity ratio of Ki for DAT in rat striatal synaptosomes to Ki for VMAT2 in rat striatal synaptic vesicle; assay type: subcellular
Summary of the method: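 Ratio of DAT Ki to VMAT2 Ki. […] 10 nM [3H]DA then added for 10 min at 34°C. Nonspecific uptake measured with 10 µM GBR 12909. VMAT2 Ki from vesicular [3H]DA uptake.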

Rattus norvegicus [5] = species: Rattus norvegicus; assay: Selectivity ratio of Ki for SERT in rat striatal synaptosomes to Ki for VMAT2 in rat striatal synaptic vesicle; assay type: subcellular
Summary of the method: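 Ratio of SERT Ki to VMAT2 Ki. […] 10 nM [3H]5-HT then added for 10 min at 34°C. Nonspecific uptake measured with 10 µM fluoxetine. n = 4 rats. VMAT2 Ki from vesicular [3H]DA uptake.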

Chain of Synaptic vesicular amine transporter (Q01827 whole entry): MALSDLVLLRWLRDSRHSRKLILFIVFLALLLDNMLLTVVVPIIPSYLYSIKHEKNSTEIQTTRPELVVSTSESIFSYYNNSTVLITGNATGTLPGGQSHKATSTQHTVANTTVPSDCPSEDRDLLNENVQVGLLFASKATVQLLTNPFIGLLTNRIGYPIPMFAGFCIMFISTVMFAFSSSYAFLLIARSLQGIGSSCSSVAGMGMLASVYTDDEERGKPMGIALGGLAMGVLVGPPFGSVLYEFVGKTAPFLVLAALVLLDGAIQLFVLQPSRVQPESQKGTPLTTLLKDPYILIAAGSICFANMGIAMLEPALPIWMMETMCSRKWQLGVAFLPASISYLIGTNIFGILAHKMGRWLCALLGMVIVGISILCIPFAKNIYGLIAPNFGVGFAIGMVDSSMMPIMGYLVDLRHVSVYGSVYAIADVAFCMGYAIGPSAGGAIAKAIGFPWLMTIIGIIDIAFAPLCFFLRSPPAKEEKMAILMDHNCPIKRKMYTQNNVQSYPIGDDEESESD

Row | Compound | Ki [1] | Ki [2] | Ki [3] | Ratio Ki (Rattus norvegicus [4]) | Ratio Ki (Rattus norvegicus [5])
1 | OC[C@H](O)CN1[C@@H](CCc2ccc(OCCF)cc2)CCC[C@H]1CCc1ccc(OCCF)cc1 | 120 nM | 3690 nM | 33 µM | 30 | 275
2 | CN1[C@@H](CCc2ccc(OCCF)cc2)CCC[C@H]1CCc1ccc(OCCF)cc1 | 140 nM | 3430 nM | 7.43 µM | – | –
3 | OC[C@H](O)CN1[C@@H](CCc2ccc(O)cc2)CCC[C@H]1CCc1ccc(O)cc1 | 39 nM | 1430 nM | 12.9 µM | – | 331
4 | CC(=O)Oc1ccc(CC[C@H]2CCC[C@@H](CCc3ccc(OC(C)=O)cc3)N2C)cc1 | 71 nM | 2130 nM | 11.6 µM | – | 163
5 | CN1[C@@H](CCc2ccc(O)cc2)CCC[C@H]1CCc1ccc(OCCF)cc1 | 31 nM | 2970 nM | 10.4 µM | 96 | 335
6 | COc1ccc(CC[C@H]2CCC[C@@H](CCc3ccc(OC)cc3)N2C[C@@H](O)CO)cc1 | – | 1440 nM | 9.36 µM | – | –
7 | Oc1ccc(CC[C@H]2CCC[C@@H](CCc3ccc(O)cc3)N2)cc1 | 31 nM | 866 nM | 1.03 µM | – | –
8 | FCCOc1ccc(CC[C@H]2CCC[C@@H](CCc3ccc(OCCF)cc3)N2)cc1 | 40 nM | 1670 nM | 0.64 µM | – | –
9 | CN1[C@@H](CCc2ccccc2)CCC[C@H]1CCc1ccccc1 [LOBELANE] | – | 1050 nM | 3.6 µM | – | –
10 | OC[C@H](O)CN1[C@@H](CCc2ccc(O)cc2)CCC[C@H]1CCc1ccc(OCCF)cc1 | 63 nM | 5470 nM | 1.43 µM | 87 | –
11 | Oc1ccc(CC[C@H]2CCC[C@@H](CCc3ccc(OCCF)cc3)N2)cc1 | 32 nM | 1660 nM | 1.05 µM | – | –
12 | CC(=O)Oc1ccc(CC[C@H]2CCC[C@@H](CCc3ccc(OC(C)=O)cc3)N2)cc1 | 220 nM | 1470 nM | 2.13 µM | – | –
13 | CN1[C@@H](CCc2ccc(O)cc2)CCC[C@H]1CCc1ccc(O)cc1 | 46 nM | 1350 nM | 12 µM | – | 260
